An excerpt weighted towards active compounds, which were near 2.4% of everything screened.
NPY Y1 blocker = NPY-Y1 receptor antagonists, primary screen, cell-based; AID 1040, 2008; actives 1% (n = 200,000); inhibition, % at 3.6 µM; HEK293-CNG Y1 cells, membrane potential fluorescence; NPY at EC95, then isoproterenol;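 active means inhibition above the campaign mean inhibition of all tested compounds plus 3 SD, cut at about 20% in these data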
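Assay system: HEK293 Y1/CNG channel cell line; Doses: single compound dose of 3.6 µM, 0.4% DMSO; Timing: dye 3 h, compound 60 min room temperature, stimulation 45 min; Technique: Membrane-potential fluorescent dye readout; Measure: % inhibition of NPY effect.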
NPY2 pot ag = NPY-Y2 potentiators or agonists, primary screen, cell-based | cells expressing NPY-Y2, potentiator/agonist read-out | actives 0.45% (n = 220,000) | activation, % at 3.6 µM | AID 1359, 2008; in the data active means activation above about 27%;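 further: cells stimulated with NPY near EC25 plus isoproterenol at EC100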
NPY-Y2 antag = NPY-Y2 receptor antagonists, primary screen, cell-based; Neuropeptide Y receptor type 2 (Homo sapiens), P49146; NPY-Y2 expressing cells, antagonist mode; inhibition, % at 2.7 µM; actives 0.99% (n = 140,000); AID 793, 2007; in the data active means inhibition above about 17%
S1P4 ag = S1P4 receptor agonists, primary screen, cell-based; S1P4-expressing cell line, agonist reporter assay; activation, % at 4.98 µM; actives 0.35% (n = 220,000); in the data active means activation above about 11%
Target sequence (O95977 whole entry, looked up): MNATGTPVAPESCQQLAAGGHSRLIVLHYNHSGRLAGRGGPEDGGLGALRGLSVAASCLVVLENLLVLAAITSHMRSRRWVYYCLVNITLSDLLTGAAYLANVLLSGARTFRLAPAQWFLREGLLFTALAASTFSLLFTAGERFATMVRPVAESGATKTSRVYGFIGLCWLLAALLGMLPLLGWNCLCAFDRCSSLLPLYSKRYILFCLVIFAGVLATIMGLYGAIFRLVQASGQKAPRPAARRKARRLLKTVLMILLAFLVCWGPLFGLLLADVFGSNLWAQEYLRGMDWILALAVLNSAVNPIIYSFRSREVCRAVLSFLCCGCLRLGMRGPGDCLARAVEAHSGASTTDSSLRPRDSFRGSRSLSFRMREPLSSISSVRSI
S1P4 antag = S1P4 receptor antagonists, primary screen, cell-based; Sphingosine 1-phosphate receptor 4 (Homo sapiens), O95977; S1P4-expressing cells, antagonist mode, reporter read-out; inhibition, % at 4.98 µM; actives 0.26% (n = 220,000); AID 1510, 2009; in the data active means inhibition above about 29%
NPY1 pot ag = NPY-Y1 receptor potentiators or agonists, primary screen, cell-based. NPY-Y1 expressing cells, potentiator/agonist activation. activation, % at 3.6 µM. actives 0.37% (n = 220,000). AID 1304, 2008; in the data active means activation above about 33%, passing the limit was not always enough;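 further: cells stimulated with NPY at EC10 then isoproterenol at EC100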
NPY-Y2 pot conf = NPY-Y2 potentiators or agonists, confirmation, cell-based; AID 1539, 2009; cell-based NPY-Y2 potentiator/agonist assay; shares compounds with NPY2 pot ag; activation, % at 3.6 µM; actives 20% (n = 450); in the data active means activation above about 33%
NPY-Y1 potentiator = NPY-Y1 potentiators or agonists, counter-screen for NPY-Y2 potentiator project, cell-based, fluorescence; shares compounds with NPY2 pot ag; Y1 HEK293-CNG cells, membrane potential fluorescence; activation, % at 3.6 µM; actives 20% (n = 450); in the data active means activation above about 45%;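 further: cells stimulated with submaximal NPY then isoproterenol with phosphodiesterase inhibitor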
NPY-Y1 agonist 2 = NPY-Y1 direct agonists, selectivity assay for NPY-Y2 potentiator project, cell-based, fluorescence. shares compounds with NPY2 pot ag. HEK293 Y1-CNGC, membrane potential fluorescence, agonism. activation, % at 3.6 µM. actives 37% (n = 450). AID 1702, 2009;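 active means activation above the mean of DMSO-only control wells plus 3 SD, cut at about 18% in these data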;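 further: cells stimulated with 1 µM isoproterenol plus the PDE inhibitor Ro 20-1724; Y1 agonists lower the membrane potential dye signal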
CNGC inh = CNGC cAMP sensor activity inhibitors, counter-screen for NPY-Y2 potentiator project, cell-based, HEK293-CNG parental, membrane potential fluorescence. shares compounds with NPY2 pot ag. isoproterenol cAMP. inhibition, % at 3.6 µM. actives 32% (n = 450). AID 1703, 2009;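 active means inhibition above the control-well mean plus 3 SD of those wells, cut at about 22% in these data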
Y2 agonist ctr = NPY-Y2 direct agonists, counter-screen for NPY-Y2 potentiator project, cell-based, fluorescence; shares compounds with NPY2 pot ag; HEK293 Y2/CNGC cells, membrane potential fluorescence, agonist mode; activation, % at 3.6 µM; actives 56% (n = 450); AID 1710, 2009;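 active means activation above the mean of solvent-only control wells plus 3 SD, cut at about 10% in these data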;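 further: cells stimulated by isoproterenol with no NPY added so direct agonism is tested; agonism lowers probe fluorescence through less cAMP and CNG channel opening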
Of the large screens only hits and unclear results are named; the others gave an inactive call (follow-up assays come after a bar, where shown).

Cc1ccc(OCc2ccc(C(=O)NN)o2)c([N+](=O)[O-])c1	none (no result: NPY Y1 blocker, NPY-Y2 antag)
COc1ccc(N2CC(NC(=O)N(C)CCC#N)CC2=O)cc1 (configuration not stated)	none (no result: NPY-Y2 antag)
Fc1ccc2c(c1)/C(=N/Nc1ccccn1)CCS2	NPY2 pot ag 30 (no result: NPY-Y2 antag) | NPY-Y2 pot conf inactive | NPY-Y1 potentiator inactive | NPY-Y1 agonist 2 27 | CNGC inh inactive | Y2 agonist ctr 22
Cc1ccc(NC(=O)CCC(=O)OCC(=O)c2ccc(Oc3ccc([N+](=O)[O-])cc3)cc2)cc1C	none
COc1ccc(C)cc1NC(=O)Cn1cnnn1	none (no result: NPY-Y2 antag)
COc1cccc(C(=O)Nc2ccc(F)cc2F)c1	none
COc1ccccc1/C=C/C(=O)c1cc(Br)ccc1OC(=O)c1ccco1	none
CCOC(=O)c1ccc(-n2c(=S)sc3c(=O)[nH]c(C)nc32)cc1	NPY2 pot ag 35 | NPY-Y2 pot conf inactive | NPY-Y1 potentiator inactive | NPY-Y1 agonist 2 inactive | CNGC inh inactive | Y2 agonist ctr 12
COc1cc(/C=N/NC(=O)CN(CCc2ccccc2)S(=O)(=O)c2ccc(NC(C)=O)cc2)cc(OC)c1OC	none
C#CC(=O)N(c1ccc(OC)cc1OC)C(C(=O)NC1CCCC1)c1cccs1 (configuration not stated)	NPY2 pot ag 35 (no result: NPY-Y2 antag) | NPY-Y2 pot conf inactive | NPY-Y1 potentiator inactive | NPY-Y1 agonist 2 inactive | CNGC inh 48 | Y2 agonist ctr 21
CCc1noc(C)c1C(=O)Nc1ncc(C)s1	NPY2 pot ag 32 | NPY-Y2 pot conf inactive | NPY-Y1 potentiator inactive | NPY-Y1 agonist 2 inactive | CNGC inh inactive | Y2 agonist ctr inactive
COc1ccc(-n2c(C)cc(C(=O)COC(=O)Cn3cnc4ccccc43)c2C)cc1	NPY2 pot ag 38 | NPY-Y2 pot conf inactive | NPY-Y1 potentiator inactive | NPY-Y1 agonist 2 inactive | CNGC inh inactive | Y2 agonist ctr inactive
Fc1ccc(NC(=S)N2CCCN(c3ccc(C(F)(F)F)cn3)CC2)c(F)c1	NPY2 pot ag 43 (no result: NPY Y1 blocker, NPY-Y2 antag) | NPY-Y2 pot conf inactive | NPY-Y1 potentiator inactive | NPY-Y1 agonist 2 inactive | CNGC inh inactive | Y2 agonist ctr inactive
N#C/C(=N\Nc1ccc(Cl)cc1)C(=O)c1ccsc1	NPY2 pot ag 59 (no result: NPY Y1 blocker, NPY-Y2 antag) | NPY-Y2 pot conf inactive | NPY-Y1 potentiator inactive | NPY-Y1 agonist 2 inactive | CNGC inh inactive | Y2 agonist ctr inactive
CCOC(=O)C(=CNc1ccc(NC2=NCC(C)S2)cc1)C(=O)OCC (configuration not stated)	NPY2 pot ag 47 | NPY-Y2 pot conf inactive | NPY-Y1 potentiator inactive | NPY-Y1 agonist 2 inactive | CNGC inh inactive | Y2 agonist ctr inactive
CC(C)NCC(O)COc1ccc(CC(N)=O)cc1 (configuration not stated)	none
CCOC(=O)CNc1nc(C#N)nc(N2CCOCC2)n1	none
O=C(Nc1nonc1NC(=O)c1cccs1)c1cccs1	NPY2 pot ag 31 (no result: NPY-Y2 antag) | NPY-Y2 pot conf inactive | NPY-Y1 potentiator inactive | NPY-Y1 agonist 2 inactive | CNGC inh inactive | Y2 agonist ctr inactive
CC(=O)Nc1nc(C)c(CCC2OCCO2)c(=O)[nH]1	none (no result: NPY Y1 blocker, NPY-Y2 antag)
